From ChEMBL document CHEMBL1127310, “Synthesis and anticonvulsant activities of alpha-acetamido-N-benzylacetamide derivatives containing an electron-deficient alpha-heteroaromatic substituent” (1994)

Experiments:
Type in all cases: functional
[1] = test system: Mus musculus; assay: Effective dose required to prevent tonic extension of the hind limbs in mice in the maximal electroshock seizures (MES) test when administered intraperitoneally; details: Hindlimb, ip
In short: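 Male Carworth Farms No. 1 mice, drug given ip. Seizures elicited by 60-cycle alternating current, 50 mA, for 0.2 s via corneal electrodes. Protection means no tonic hind-limb extension. Phase I screen at 30, 100 and 300 mg/kg. Dose-response then run at varied doses, normally eight mice per dose, at time of peak effect (0.5 h or 0.25 h).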

[2] = species: Mus musculus; assay: Median neurologically impairing dose was determined in mice using the rotarod test
In short: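 Male Carworth Farms No. 1 mice dosed ip and placed on a 1-in. knurled rod turning at 6 rpm. Neurotoxicity means failure to stay on the rod for 1 min. Four mice per dose in the screen, then normally eight mice per dose for the dose-response, at time of peak effect.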

[3] = Protective Index was determined using the ratio of TD50/ED50 value
In short: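 PI is TD50/ED50 in ip-dosed mice. TD50 comes from the rotorod or the horizontal screen test. ED50 comes from the MES test. Not determined when there was no MES activity below 100 mg/kg.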

Row | Structure (SMILES) | ED50 [1] [mg/kg] | TD50 [2] [mg/kg] | PI [3]
1 | CC(=O)NC(C(=O)NCc1ccccc1)c1ccccn1 (centres undefined) | 10.8 | < 100 | 
2 | CC(=O)NC(C(=O)NCc1ccccc1)c1ccsc1 (centres undefined) |  | < 100 | 
3 | CC(=O)NC(C(=O)NCc1ccccc1)c1nccs1 (centres undefined) |  | 69.1 | 5.7
4 | CC(=O)NC(C(=O)NCc1ccccc1)c1ccccc1 (centres undefined) |  | > 40 | 
5 | CC(=O)NC(C(=O)NCc1ccccc1)c1ccc[nH]1 (centres undefined) |  | < 100 | 
6 | CC(=O)NC(C(=O)NCc1ccccc1)c1ncccn1 (centres undefined) | 8.1 | 56.7 | 7
7 | CC(=O)NC(C(=O)NCc1ccccc1)c1cnccn1 (centres undefined) | 14.8 | 58.2 | 3.9
8 | CCC1(c2ccccc2)C(=O)NC(=O)NC1=O [PHENOBARBITAL] |  | 69 | 
9 | CC(=O)NC(C(=O)NCc1ccccc1)c1ncco1 (centres undefined) |  | 38.6 | 3.7
10 | CC(=O)NC(C(=O)NCc1ccccc1)c1cccs1 (centres undefined) |  | < 100 | 
11 | CC(=O)NC(C(=O)NCc1ccccc1)c1ccco1 (centres undefined) |  | ~40 | > 3.9
